Data published in ChEMBL document CHEMBL4014308, “Amphiphilic Tobramycin-Lysine Conjugates Sensitize Multidrug Resistant Gram-Negative Bacteria to Rifampicin and Minocycline” (J Med Chem, 2017).

Columns and labels:
[1] = system: Staphylococcus epidermidis; experiment: Antibacterial activity against methicillin-resistant Staphylococcus epidermidis isolate CAN-ICU 61589 after 18 hrs by microtiter dilution assay; type: functional; details: isolate CAN-ICU 61589, 18 h
In short: (§1)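 Broth microdilution following CLSI guidelines. An overnight culture was adjusted to 0.5 McFarland in saline, then diluted 1:50 in Mueller-Hinton broth. This inoculum was added in equal volume to 2-fold serial dilutions of agent in MHB and incubated 18 h at 37 °C. MIC was the lowest concentration with no visible growth.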

Pseudomonas aeruginosa [2] = experiment: Synergistic antibacterial activity against Pseudomonas aeruginosa PAO1 after 18 hrs in presence of kanamycin A by checkerboard assay; type: functional; details: PAO1, 18 h
In short: (§2)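 Checkerboard in MHB: antibiotic diluted along one axis and adjuvant along the other (10 × 7 matrix). Inoculum was a 1:50 dilution in MHB of a 0.5 McFarland saline suspension; incubated 18 h at 37 °C. Each FIC = concentration in the no-growth well divided by the MIC alone; FIC index = sum of both FICs. ≤0.5 synergy, 0.5–4 no interaction, ≥4 antagonism.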

Acinetobacter baumannii [3] = experiment: Potentiation of rifampicin-induced antibacterial activity against multidrug-resistant Acinetobacter baumannii 110193 at 4 ug/ml after 18 hrs by checkerboard assay; type: functional
In short: (§3)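 Checkerboard in Mueller-Hinton broth: antibiotic serially diluted along one axis and adjuvant along the other (10 × 7 matrix). Inoculum from a 0.5 McFarland saline suspension diluted 1:50 in MHB; 18 h at 37 °C, then plate read. MIC is the lowest concentration with no growth. FIC of each agent is its concentration in a no-growth well divided by its MIC alone; FIC index is the sum of both. FIC index ≤0.5 counts as synergy.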

Pseudomonas aeruginosa [4] = experiment: Potentiation of rifampicin-induced antibacterial activity against multidrug/extremely drug-resistant/colistin-susceptible Pseudomonas aeruginosa isolate 100036 assessed as fold reduction in rifampicin MIC at 4 ug/ml after 18 hrs by checkerboard assay relative to control; type: functional
In short: (§4)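 Checkerboard in Mueller-Hinton broth, 10 × 7 matrix, with the adjuvant held at 4 µg/mL. Inoculum from a 0.5 McFarland suspension diluted 1:50; 18 h at 37 °C. Antibiotic MIC (lowest concentration with no growth) with adjuvant is compared with the antibiotic MIC alone, giving a fold reduction.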

Acinetobacter baumannii [5] = experiment: Synergistic antibacterial activity against multidrug-resistant Acinetobacter baumannii AB027 after 18 hrs in presence of rifampicin by checkerboard assay; type: functional; details: AB027, 18 h
In short: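 Checkerboard in MHB with a 10 × 7 matrix: antibiotic serially diluted along one axis, adjuvant along the other. Inoculum was a 1:50 dilution of a 0.5 McFarland suspension, incubated 18 h at 37 °C and read on a plate reader. Each FIC is the concentration in a no-growth well divided by the MIC alone; FIC index is their sum, with ≤0.5 taken as synergy.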

Pseudomonas aeruginosa [6] = experiment: Potentiation of amikacin-induced antibacterial activity against Pseudomonas aeruginosa PAO1 at 4 ug/ml after 18 hrs by checkerboard assay; type: functional; in short: as §3
Pseudomonas aeruginosa [7] = experiment: Potentiation of minocycline-induced antibacterial activity against multidrug/extremely drug-resistant/colistin-susceptible Pseudomonas aeruginosa isolate 100036 assessed as fold reduction in minocycline MIC at 4 ug/ml after 18 hrs by checkerboard assay relative to control; type: functional; in short: as §4
[8] = Cytotoxicity against human JIMT1 cells assessed as cell viability at 20 uM after 48 hrs by MTS assay relative to control; type: cell-based, JIMT-1; details: read-out: Activity
In short: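 DU145 and JIMT-1 grown in DMEM with 10% FBS and penicillin/streptomycin at 37 °C, 5% CO2. 7500–9000 cells/well were seeded for 24 h, then treated at 2.5–30 µM (final) for 48 h. MTS reagent (20% v/v) added for 4 h and OD read at 490 nm after blank subtraction; viability expressed relative to vehicle control.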

Pseudomonas aeruginosa [9] = experiment: Potentiation of minocycline-induced antibacterial activity against multidrug/extremely drug-resistant/colistin-susceptible Pseudomonas aeruginosa isolate P262-101856 infected in Galleria mellonella assessed as mortality at 12.5 to 37.5 mg/kg after 24 hrs relative to control; type: functional
In short: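 Galleria mellonella larvae (~250 mg, used within 7 days), 15 per group, injected with 10 µL XDR P. aeruginosa P262 suspension (1.0×10^3 CFU/mL in PBS). At 2 h, a single 10 µL injection of combination at 12.5 + 12.5, 25 + 25 or 37.5 + 37.5 mg/kg; PBS vehicle control. Kept at 37 °C and survival scored over 24 h.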

Pseudomonas aeruginosa [10] = experiment: Potentiation of trimethoprim-induced antibacterial activity against Pseudomonas aeruginosa PAO1 at 4 ug/ml after 18 hrs by checkerboard assay; type: functional
In short: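 Checkerboard broth microdilution in MHB: antibiotic serially diluted along one axis, adjuvant along the other (10 × 7 matrix). Inoculum from 0.5 McFarland saline suspension diluted 1:50 in MHB; 18 h at 37 °C. MIC taken as lowest concentration with no growth. FIC per agent = combination MIC/MIC alone; FIC index = sum (≤0.5 synergy).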

Pseudomonas aeruginosa [11] = experiment: Antibacterial activity against multidrug/extremely drug-resistant/colistin-susceptible Pseudomonas aeruginosa isolate 101885 after 18 hrs by microtiter dilution assay; type: functional; details: isolate 101885, 18 h; in short: as §1
Pseudomonas aeruginosa [12] = experiment: Synergistic antibacterial activity against Pseudomonas aeruginosa PAO1 after 18 hrs in presence of ceftazidime by checkerboard assay; type: functional; details: PAO1, 18 h; in short: as §2
Pseudomonas aeruginosa [13] = experiment: Antibacterial activity against Pseudomonas aeruginosa ATCC 27853 after 18 hrs by microtiter dilution assay; type: functional; details: ATCC 27853, 18 h
In short: (§5)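 Broth microdilution per CLSI. Overnight culture adjusted to 0.5 McFarland in saline, diluted 1:50 in Mueller-Hinton broth, and added to an equal volume of 2-fold serial compound dilutions in MHB. Incubated 18 h at 37 °C. MIC taken as the lowest concentration with no visible growth.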

Pseudomonas aeruginosa [14] = experiment: Synergistic antibacterial activity against Pseudomonas aeruginosa PAO1 after 18 hrs in presence of amikacin by checkerboard assay; type: functional; details: PAO1, 18 h; in short: as §2
Pseudomonas aeruginosa [15] = experiment: Potentiation of kanamycin A-induced antibacterial activity against Pseudomonas aeruginosa PAO1 at 4 ug/ml after 18 hrs by checkerboard assay; type: functional; in short: as §3
Pseudomonas aeruginosa [16] = experiment: Potentiation of rifampicin-induced antibacterial activity against multidrug/extremely drug-resistant/colistin-susceptible Pseudomonas aeruginosa isolate P262-101856 infected in Galleria mellonella assessed as host survival at 75 mg/kg after 24 hrs relative to control; type: functional; details: isolate P262-101856, 24 h
In short: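 Galleria mellonella larvae (about 250 mg, used within 7 days; 15 per group) were injected with 10 µL of XDR P. aeruginosa P262 at 1.0×10^3 CFU/mL. At 2 h they received a single 10 µL injection: monotherapy at 75 mg/kg, or combinations at 12.5+12.5 to 75+75 mg/kg. PBS vehicle served as control. Survival was scored over 24 h at 37 °C.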

Enterococcus faecium = experiment: Antibacterial activity against Enterococcus faecium ATCC 27270 after 18 hrs by microtiter dilution assay; type: functional; details: ATCC 27270, 18 h; in short: as §5
Enterobacter cloacae = experiment: Antibacterial activity against multidrug-resistant Enterobacter cloacae 117029 after 18 hrs by microtiter dilution assay; type: functional; details: Enterobacter cloacae, 117029, 18 h; in short: as §1
Pseudomonas aeruginosa [17] = experiment: Synergistic antibacterial activity against Pseudomonas aeruginosa PAO1 after 18 hrs in presence of meropenem by checkerboard assay; type: functional; details: PAO1, 18 h; in short: as §2
Pseudomonas aeruginosa [18] = experiment: Synergistic antibacterial activity against Pseudomonas aeruginosa PAO1 after 18 hrs in presence of rifampicin by checkerboard assay; type: functional; details: PAO1, 18 h; in short: as §2

Cl.Cl.Cl.Cl.Cl.Cl.Cl.NCCCC[C@H](N)C(=O)N(CCCCCCCCCCCCO[C@@H]1[C@@H](O[C@H]2O[C@H](CO)[C@@H](O)[C@H](N)[C@H]2O)[C@H](N)C[C@H](N)[C@H]1O[C@H]1O[C@H](CN)[C@@H](O)C[C@H]1N)Cc1c2ccccc2c(Cl)c2ccccc12
MIC [1]: 4 µg/mL
MIC (Pseudomonas aeruginosa [2]): 0.5 µg/mL
fractional inhibitory concentration index (FICI) (Acinetobacter baumannii [3]): 0.095
fold change (FC) (Pseudomonas aeruginosa [4]): 128
MIC (Acinetobacter baumannii [5]): 8 µg/mL
fractional inhibitory concentration index (FICI) (Pseudomonas aeruginosa [6]): 1.063
fold change (FC) (Pseudomonas aeruginosa [7]): 32
viability at 48 h, 20 µM [8]: > 50%
mortality (Pseudomonas aeruginosa [9]): 100%
fractional inhibitory concentration index (FICI) (Pseudomonas aeruginosa [10]): 0.126
MIC (Pseudomonas aeruginosa [11]): 16 µg/mL
MIC (Pseudomonas aeruginosa [12]): 2 µg/mL
MIC (Pseudomonas aeruginosa [13]): 32 µg/mL
MIC (Pseudomonas aeruginosa [14]): 2 µg/mL
fractional inhibitory concentration index (FICI) (Pseudomonas aeruginosa [15]): 1.016
survival at 75 mg/kg (Pseudomonas aeruginosa [16]): 77%
MIC (Enterococcus faecium): 8 µg/mL
MIC (Enterobacter cloacae): 256 µg/mL
MIC (Pseudomonas aeruginosa [17]): 1 µg/mL
MIC (Pseudomonas aeruginosa [18]): 1 µg/mL
